Here are results for one molecule from article PMC2944037 (Environmental toxicology and chemistry / SETAC, 2010).

Structures are written as SMILES.

Assay [1] deals with alligator estrogen receptor alpha (aERα) (Alligator mississippiensis, UniProt Q765N7). The experiment in a line: Cell-free competitive binding assay with baculovirus-expressed recombinant aERα. On the set-up: species or system American alligator (Alligator mississippiensis). Particulars: IC50 of 17β-estradiol / IC50 of compound × 100.
Assay [2] has as its target aERα. Particulars: read-out: Dissociation constant (Kd) of aERα for E2; recombinant aERα; cited from earlier work.
Assay [3] deals with aERα. The experiment in a line: CV1 transactivation assay with exogenous aERα. It is filed as cell-based, American alligator (Alligator mississippiensis). Particulars: CV1 cells.
For assay [4], the system named is endogenous hERα and hERβ. In words: T47D-KBluc transactivation assay. Particulars: T47D-KBluc cells. The assay is classed as cell-based, human. In a few lines:
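Stably transfected T47D reporter line (endogenous ERα/ERβ, 3×-ERE-TATA-Luc) was plated at 10,000 cells/well and dosed after overnight culture for 24 h. […] After PBS rinse and lysis, luciferase RLU was read with D-luciferin and converted to log fold induction. One-way ANOVA was applied. There were two independent experiments, four wells per treatment.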

Turning to `C[C@]12CC[C@@H]3c4ccc(O)cc4CC[C@H]3[C@@H]1CC[C@@H]2O` [17β-Estradiol, reference compound], the “RBA, Alligator” value in assay [1] was 100. Besides, in assay [2], the Kd was 0.44 ± 0.039 nM. Moreover, the “Transcription of estrogen responsive gene with aERα” value in assay [3] was “induced transcription”. For the same molecule, the “Transcriptional activation of estrogen-dependent reporter” value in assay [4] is reported as “dose dependent transactivation”.

Broadly, the Kd is a measure of binding affinity in units of concentration.
